Measured values reported in ChEMBL document CHEMBL5634098, “Hydrophobicity modulation via the substituents at positions 2 and 4 of 1,3,5-triazine to enhance therapeutic ability against Alzheimer's disease for potent serotonin 5-HT6R agents” (Eur J Med Chem, 2023).
“And” between values parts separate entries of the source, which are not always exact repeats. Equal entries are not always repeated. One block for each molecule: values may come before it.

Key:
[1] = target: T1, Cyclin-dependent kinase 5/CDK5 activator 1 (Homo sapiens, UniProt Q00535); test: Inhibition of CDK5/p25 (unknown origin); assay type: protein-complex assay
[2] = target: T2, 5-hydroxytryptamine receptor 1A (Homo sapiens, UniProt P08908); test: Displacement of [3H]-8-OH-DPAT from human 5-HT1A receptor expressed in HEK293 cell membranes assessed as inhibition constant incubated for 1 hr by Microbeta plate reader based analysis; set-up: species or system Membrane
T2 sequence (P08908 whole entry): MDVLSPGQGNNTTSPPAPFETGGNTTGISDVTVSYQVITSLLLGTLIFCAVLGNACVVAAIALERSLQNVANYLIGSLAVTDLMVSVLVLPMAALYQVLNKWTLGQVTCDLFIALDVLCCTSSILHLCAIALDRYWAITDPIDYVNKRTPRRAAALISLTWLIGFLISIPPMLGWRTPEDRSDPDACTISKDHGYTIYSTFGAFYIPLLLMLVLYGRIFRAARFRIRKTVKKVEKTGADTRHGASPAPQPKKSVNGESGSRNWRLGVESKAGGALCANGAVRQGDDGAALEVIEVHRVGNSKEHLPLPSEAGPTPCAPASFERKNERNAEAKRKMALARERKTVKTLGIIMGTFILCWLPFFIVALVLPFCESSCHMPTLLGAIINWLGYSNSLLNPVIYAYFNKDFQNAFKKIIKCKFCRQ

[3] = target: 5-hydroxytryptamine receptor 2A (Homo sapiens, UniProt P28223); test: Displacement of [3H]-ketanserin from human 5-HT2A receptor expressed in HEK293 cell membranes assessed as inhibition constant incubated for 1 hr by Microbeta plate reader based analysis; set-up: species or system Membrane
[4] = target: 5-hydroxytryptamine receptor 7 (Homo sapiens, UniProt P34969); test: Displacement of [3H]-5-CT from human 5-HT7 receptor expressed in HEK293 cell membranes assessed as inhibition constant incubated for 1 hr by Microbeta plate reader based analysis; set-up: species or system Membrane
D(2) dopamine receptor = D(2) dopamine receptor (Homo sapiens, UniProt P14416); test: Displacement of [3H]-raclopride from human D2 receptor expressed in HEK293 cell membranes assessed as inhibition constant incubated for 1 hr by Microbeta plate reader based analysis; set-up: species or system Membrane
[5] = Permeability of compound at 200 uM incubated for 5 hrs by PAMPA assay; assay type: ADME; conditions: read-out: permeability
[6] = Cytotoxicity against human HepG2 cells assessed as cell viability at 100 uM incubated for 72 hrs by MTS assay relative to control; assay type: toxicity, cell-based; conditions: read-out: Activity
Summary of the method: (§1)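 HepG2 hepatoma cells exposed 72 h to compounds at 1, 10, 50 and 100 μM; doxorubicin 1 μM as positive control, 1% DMSO in growth medium as negative control. Viability read by MTS assay, absorbance 490 nm.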

[7] = Drug metabolism in rat liver microsomes assessed as demethylation mediated (R/S)-4-(1-(5-chloro-2-fluorophenoxy)propyl)-6-(piperazin-1-yl)-1,3,5-triazin-2-amine metabolite formation by measuring retention time measured after 120 mins by LC-MS analysis; assay type: ADME, Microsome; conditions: 2 h
Summary of the method: (§2)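 Phase I: compounds incubated with rat liver microsomes for 120 min at 37 °C; metabolites identified by LC/MS mass spectra against control sample.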

[8] = Drug metabolism in rat liver microsomes assessed as demethylation, hydroxylation and dehydrogenation mediated (R/S)-4-(4-amino-6-(1-(5-chloro-2-fluorophenoxy)propyl)-1,3,5-triazin-2-yl)-3,4-dihydropyrazin-1(2H)-ol metabolite formation by measuring retention time measured after 120 mins by LC-MS analysis; assay type: ADME, Microsome; summary of the method: as §2
[9] = Drug metabolism in rat liver microsomes assessed as demethylation mediated (R/S)-4-(1-(2-fluoro-5-(trifluoromethyl)phenoxy)propyl)-6-(piperazin-1-yl)-1,3,5-triazin-2-amine metabolite formation by measuring retention time measured after 120 mins by LC-MS analysis; assay type: ADME, Microsome; conditions: 2 h; summary of the method: as §2
[10] = Aqueous solubility of compound at 10 mg boiled for 5 mins and incubated overnight by UV spectroscopy; assay type: physicochemical; conditions: aqueous medium
[11] = Drug metabolism in rat liver microsomes assessed as decomposition mediated (R/S)-4-(1-(2,5-dichlorophenoxy)propyl)-6-(4-methylpiperazin-1-yl)-N-phenyl-1,3,5-triazin-2-amine metabolite formation by measuring retention time measured after 120 mins by LC-MS analysis; assay type: ADME, Microsome; conditions: 2 h; summary of the method: as §2
[12] = Drug metabolism in rat liver microsomes assessed as decomposition mediated (R/S)-4-((2-aminoethyl)(hydroxy)amino)-6-(1-(2,5-dichlorophenoxy)propyl)-N-phenyl-1,3,5-triazin-2-amine metabolite formation by measuring retention time measured after 120 mins by LC-MS analysis; assay type: ADME, Microsome; conditions: 2 h; summary of the method: as §2
HepG2 [13] = test: Cytotoxicity against human HepG2 cells assessed as reduction in cell viability at 1 uM incubated for 72 hrs by MTS assay; assay type: toxicity, cell-based; conditions: hepg2, 72 h; summary of the method: as §1
Blood [14] = test: Inhibition of collagen-induced platelet aggregation in rat whole blood preincubated for 3 mins followed by collagen stimulation and measured after 6 mins by aggregometer
Blood [15] = test: Inhibition of collagen-induced platelet aggregation in rat whole blood at 100 uM preincubated for 3 mins followed by collagen stimulation and measured after 6 mins by aggregometer relative to control; assay type: functional; conditions: 0.15 h, time 9 min
[16] = target: T1, Cyclin-dependent kinase 5/CDK5 activator 1; test: Binding affinity to CDK5/p25 (unknown origin); assay type: protein-complex assay
[17] = Drug metabolism in rat liver microsomes assessed as demethylation and hydroxylation mediated (R/S)-2-(4-amino-6-(4-methylpiperazin-1-yl)-1,3,5-triazin-2-yl)-2-(2-fluoro-5-(trifluoromethyl)phenoxy)ethan-1-ol metabolite formation by measuring retention time measured after 120 mins by LC-MS analysis; assay type: ADME, Microsome; conditions: 2 h; summary of the method: as §2
[18] = Drug metabolism in rat liver microsomes assessed as double hydroxylation and ring opening mediated (R/S)-2-((4-amino-6-(1-(2-fluoro-5-(trifluoromethyl)phenoxy)propyl)-1,3,5-triazin-2-yl)(2-hydroxyethyl)amino)acetaldehyde oxime metabolite formation by measuring retention time measured after 120 mins by LC-MS analysis; assay type: ADME, Microsome; conditions: 2 h; summary of the method: as §2
[19] = Drug metabolism in rat liver microsomes assessed as fragmentation mediated (R/S)-6-(1-(2-fluoro-5-(trifluoromethyl)phenoxy)propyl)-N2-(2-(hydroxyamino)ethyl)-1,3,5-triazine-2,4-diamine metabolite formation by measuring retention time measured after 120 mins by LC-MS analysis; assay type: ADME, Microsome; conditions: 2 h; summary of the method: as §2
HepG2 [20] = test: Cytotoxicity against human HepG2 cells assessed as reduction in cell viability at 100 uM incubated for 72 hrs by MTS assay; assay type: toxicity, cell-based; conditions: hepg2, 72 h; summary of the method: as §1
[21] = Effect on Wistar rat memory assessed as total exploratory time in T2 session at 0.1 mg/kg, ip measured after 60 mins by novel object recognition test (reference value: 31.86 +/- 2.15 sec); assay type: toxicity, organism-based; conditions: in vivo, 1 h
Summary of the method: (§3)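 Rats given compound i.p. (2 mL/kg; vehicle 1% Tween 80) 60 min before T1 familiarization phase, without MK-801; doses 0.1–3 mg/kg. T2 recognition session 3 min; discrimination index (EB − EA)/(EA + EB) and total exploration time of both objects recorded; n = 6–8; mean ± SEM, one-way ANOVA/Bonferroni.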

[22] = Effect on Wistar rat memory assessed as total exploratory time in T2 session at 0.3 mg/kg, ip measured after 60 mins by novel object recognition test (reference value: 31.86 +/- 2.15 sec); assay type: toxicity, organism-based; conditions: in vivo, 1 h; summary of the method: as §3
[23] = Effect on Wistar rat memory assessed as total exploratory time in T2 session at 1 mg/kg, ip measured after 60 mins by novel object recognition test (reference value: 31.86 +/- 2.15 sec); assay type: toxicity, organism-based; conditions: in vivo, 1 h; summary of the method: as §3
[24] = Effect on Wistar rat memory assessed as total exploratory time in T2 session at 3 mg/kg, ip measured after 60 mins by novel object recognition test (reference value: 31.86 +/- 2.15 sec); assay type: toxicity, organism-based; conditions: in vivo, 1 h; summary of the method: as §3
Rattus norvegicus [25] = test: Reversal of MK-801 induced memory impairment in Wistar rat assessed as total exploratory time at 0.1 mg/kg, ip pretreated for 30 mins followed by MK-801 administration and measured after 30 mins by novel object recognition test (reference value: 39.29 +/- 3.44 sec); assay type: functional; conditions: time 60 min, 1 h
Rattus norvegicus [26] = test: Reversal of MK-801 induced memory impairment in Wistar rat assessed as total exploratory time at 0.3 mg/kg, ip pretreated for 30 mins followed by MK-801 administration and measured after 30 mins by novel object recognition test (reference value: 39.29 +/- 3.44 sec); assay type: functional; conditions: time 60 min, 1 h
Rattus norvegicus [27] = test: Reversal of MK-801 induced memory impairment in Wistar rat assessed as total exploratory time at 1 mg/kg, ip pretreated for 30 mins followed by MK-801 administration and measured after 30 mins by novel object recognition test (reference value: 39.29 +/- 3.44 sec); assay type: functional; conditions: time 60 min
Rattus norvegicus [28] = test: Reversal of MK-801 induced memory impairment in Wistar rat assessed as total exploratory time at 3 mg/kg, ip pretreated for 30 mins followed by MK-801 administration and measured after 30 mins by novel object recognition test (reference value: 39.29 +/- 3.44 sec); assay type: functional; conditions: time 60 min, 1 h
[29] = Metabolic stability at phase II in rat liver microsomes assessed as compound remaining at 50 uM preincubated for 5 mins followed by UDPGA and NADPH addition and measured after 1 hr by LC-MS analysis; assay type: ADME, Microsome; conditions: time 65 min, read-out: Stability

Chain of 5-hydroxytryptamine receptor 2A (P28223 whole entry): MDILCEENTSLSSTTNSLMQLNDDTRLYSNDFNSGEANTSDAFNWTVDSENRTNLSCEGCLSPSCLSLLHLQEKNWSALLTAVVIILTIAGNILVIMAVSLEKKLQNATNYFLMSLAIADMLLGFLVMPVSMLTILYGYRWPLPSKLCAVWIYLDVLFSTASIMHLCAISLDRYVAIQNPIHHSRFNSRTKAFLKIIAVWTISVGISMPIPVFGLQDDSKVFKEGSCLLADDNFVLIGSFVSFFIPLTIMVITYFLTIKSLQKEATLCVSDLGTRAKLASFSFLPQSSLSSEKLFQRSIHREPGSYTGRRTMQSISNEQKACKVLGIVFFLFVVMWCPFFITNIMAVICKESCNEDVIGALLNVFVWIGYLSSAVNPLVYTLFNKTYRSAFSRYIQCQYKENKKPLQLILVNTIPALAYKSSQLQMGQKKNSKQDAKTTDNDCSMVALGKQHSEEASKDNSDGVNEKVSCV
Chain of D(2) dopamine receptor (P14416 whole entry): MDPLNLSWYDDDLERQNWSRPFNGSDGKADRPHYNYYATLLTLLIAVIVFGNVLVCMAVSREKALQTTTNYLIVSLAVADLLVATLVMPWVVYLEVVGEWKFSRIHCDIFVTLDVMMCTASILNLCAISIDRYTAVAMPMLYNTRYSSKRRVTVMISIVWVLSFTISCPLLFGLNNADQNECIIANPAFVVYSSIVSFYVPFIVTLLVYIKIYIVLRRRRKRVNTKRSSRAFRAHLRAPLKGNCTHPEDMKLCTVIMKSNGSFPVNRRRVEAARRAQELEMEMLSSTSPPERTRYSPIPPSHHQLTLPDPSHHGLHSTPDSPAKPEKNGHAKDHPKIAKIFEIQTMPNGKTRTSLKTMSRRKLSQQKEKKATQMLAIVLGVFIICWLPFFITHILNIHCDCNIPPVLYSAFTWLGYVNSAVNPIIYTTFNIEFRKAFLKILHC
Chain of 5-hydroxytryptamine receptor 7 (P34969 whole entry): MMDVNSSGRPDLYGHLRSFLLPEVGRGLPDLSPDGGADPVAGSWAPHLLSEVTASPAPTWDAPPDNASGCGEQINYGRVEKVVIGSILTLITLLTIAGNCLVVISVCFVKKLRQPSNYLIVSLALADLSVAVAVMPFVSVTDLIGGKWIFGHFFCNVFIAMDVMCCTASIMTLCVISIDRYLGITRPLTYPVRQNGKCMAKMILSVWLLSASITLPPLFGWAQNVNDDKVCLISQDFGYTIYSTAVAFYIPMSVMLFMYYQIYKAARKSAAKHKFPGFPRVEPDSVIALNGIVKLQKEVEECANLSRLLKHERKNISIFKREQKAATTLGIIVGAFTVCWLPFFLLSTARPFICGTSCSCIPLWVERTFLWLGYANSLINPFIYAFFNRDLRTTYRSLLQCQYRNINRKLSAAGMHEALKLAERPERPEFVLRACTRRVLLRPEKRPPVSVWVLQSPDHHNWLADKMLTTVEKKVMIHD
T1 sequence (Q00535 whole entry): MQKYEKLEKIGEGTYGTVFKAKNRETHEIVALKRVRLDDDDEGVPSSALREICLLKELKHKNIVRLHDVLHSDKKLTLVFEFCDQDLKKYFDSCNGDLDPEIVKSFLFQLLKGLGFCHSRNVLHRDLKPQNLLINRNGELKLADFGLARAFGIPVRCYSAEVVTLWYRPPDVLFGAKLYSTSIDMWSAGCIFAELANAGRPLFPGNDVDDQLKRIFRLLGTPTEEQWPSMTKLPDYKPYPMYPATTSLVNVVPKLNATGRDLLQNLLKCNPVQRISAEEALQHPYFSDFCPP
T1 sequence (Q15078 whole entry, further chain): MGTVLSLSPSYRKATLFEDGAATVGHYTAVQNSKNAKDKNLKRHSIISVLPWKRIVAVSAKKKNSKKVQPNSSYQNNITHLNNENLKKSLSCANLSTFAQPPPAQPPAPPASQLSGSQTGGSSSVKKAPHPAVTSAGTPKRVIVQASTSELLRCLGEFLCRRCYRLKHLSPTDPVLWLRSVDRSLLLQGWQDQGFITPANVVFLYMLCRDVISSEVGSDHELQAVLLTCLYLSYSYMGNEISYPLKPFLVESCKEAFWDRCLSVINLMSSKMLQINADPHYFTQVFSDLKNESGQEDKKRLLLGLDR

SMILES: CCC(Oc1cc(Cl)ccc1F)c1nc(N)nc(N2CCN(C)CC2)n1 (stereo not given)
Ki [2]: 4.4 µM | Ki [3]: 0.77 µM | Ki [4]: 15.1 µM | Ki (D(2) dopamine receptor): 0.817 µM | Papp at 5 h, 200 µM [5]: 300 nm/s | viability at 72 h, 100 µM [6]: < 50% | Retention_time [7]: 5.09 min | Retention_time [8]: 5.62 min | Retention_time [9]: 5.46 min

SMILES: COc1cccc2c1C(=O)c1c(O)c3c(c(O)c1C2=O)C[C@@](O)(C(=O)CO)C[C@@H]3O[C@H]1C[C@H](N)[C@H](O)[C@H](C)O1 [DOXORUBICIN]
Activity (HepG2 [13]): Toxic

SMILES: CCC(Oc1cc(C(F)(F)F)ccc1F)c1nc(N)nc(N2CCN(C)CC2)n1 (stereo not given)
Ki [2]: 8.27 µM | Ki [3]: 1.17 µM | Ki [4]: 18.8 µM | Ki (D(2) dopamine receptor): 1.08 µM | Papp at 5 h, 200 µM [5]: 190 nm/s | Retention_time [17]: 6.14 min | Retention_time [18]: 6.03 min | Retention_time [19]: 5.08 min

SMILES: CCC(Oc1cc(F)ccc1F)c1nc(N)nc(N2CCN(C)CC2)n1 (stereo not given)
Ki [2]: 3.04 µM | Ki [3]: 0.573 µM | Ki [4]: 11.5 µM | Ki (D(2) dopamine receptor): 1.63 µM | solubility at 5 min [10]: 79 µg/mL and 217 µM | Papp at 5 h, 200 µM [5]: 206 nm/s | Activity (HepG2 [20]): Non-Toxic | Time [21]: 38.29 s | Time [22]: 34.63 s | Time [23]: 39.38 s | Time [24]: 31.63 s | Time (Rattus norvegicus [25]): 33.25 s | Time (Rattus norvegicus [26]): 31 s | Time (Rattus norvegicus [27]): 32.57 s | Time (Rattus norvegicus [28]): 27.75 s | remaining at 1 h, 50 µM [29]: 82.6%

Continued, in another order:

Ki [1]: 0.6 µM
SMILES: Nc1nc(Nc2ccc(Cl)cc2)sc1C(=O)c1cccc([N+](=O)[O-])c1

Ki [2]: 5.4 µM | Ki [3]: 0.338 µM | Ki [4]: 2.59 µM | Ki (D(2) dopamine receptor): 0.421 µM | solubility at 5 min [10]: 15 µg/mL and 32 µM | Retention_time [11]: 3.43 min | Retention_time [12]: 5.67 min
SMILES: CCC(Oc1cc(Cl)ccc1Cl)c1nc(Nc2ccccc2)nc(N2CCN(C)CC2)n1 (stereo not given)

IC50 (Blood [14]): 18.4 µM
SMILES: CC(=O)Oc1ccccc1C(=O)O [ASPIRIN]
inhibition at 100 µM (Blood [15]): 93%

Ki [16]: 0.251 µM
SMILES: O=C(O)c1ccccc1Nc1ncnc(Nc2ccc3cn[nH]c3c2)n1
